What was measured:
Neutrophil collagenase = Neutrophil collagenase (Homo sapiens, UniProt P22894); assay: Inhibition of matrix metalloprotease-8
[1] = Pharmacokinetic data in Beagle dogs at 0.863 mg/kg oral dose.; format: ADME, organism-based, Canis lupus familiaris; design: dose 0.863 mg/kg, route oral; settings: dog, in vivo
Summary of the method: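 Two male beagle dogs (~10 kg) given 0.863 mg/kg orally as a 0.5% methocell suspension. Blood sampled before dosing and at 1, 2, 4, 6, 8, 12 and 24 h after. Plasma levels measured by LC/MS/MS after solid-phase extraction (detection limit 10 nM). Parameters reported as mean.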

[2] = biological target: 72 kDa type IV collagenase (Homo sapiens, UniProt P08253)
[3] = biological target: Matrix metalloproteinase-15 (Homo sapiens, UniProt P51511); assay: Inhibition of matrix metalloprotease-15
Interstitial collagenase = biological target: T1, Interstitial collagenase (Homo sapiens, UniProt P03956); assay: In vitro inhibition of human MMP-1.
T1 sequence (P03956 whole entry): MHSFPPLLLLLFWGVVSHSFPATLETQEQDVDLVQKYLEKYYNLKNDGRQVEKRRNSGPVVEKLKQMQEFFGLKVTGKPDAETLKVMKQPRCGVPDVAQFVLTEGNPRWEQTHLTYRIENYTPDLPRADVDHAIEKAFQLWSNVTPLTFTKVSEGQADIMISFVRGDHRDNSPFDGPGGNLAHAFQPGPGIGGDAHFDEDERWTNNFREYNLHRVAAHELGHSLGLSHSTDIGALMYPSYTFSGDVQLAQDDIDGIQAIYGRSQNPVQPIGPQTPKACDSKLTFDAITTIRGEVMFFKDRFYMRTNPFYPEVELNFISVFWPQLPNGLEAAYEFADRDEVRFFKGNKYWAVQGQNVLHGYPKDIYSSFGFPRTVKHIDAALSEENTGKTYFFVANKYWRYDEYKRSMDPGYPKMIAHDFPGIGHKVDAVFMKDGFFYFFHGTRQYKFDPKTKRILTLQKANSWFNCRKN

Matrilysin = biological target: T2, Matrilysin (Homo sapiens, UniProt P09237); assay: Inhibition of matrix metalloprotease-7
T2 sequence (P09237 whole entry): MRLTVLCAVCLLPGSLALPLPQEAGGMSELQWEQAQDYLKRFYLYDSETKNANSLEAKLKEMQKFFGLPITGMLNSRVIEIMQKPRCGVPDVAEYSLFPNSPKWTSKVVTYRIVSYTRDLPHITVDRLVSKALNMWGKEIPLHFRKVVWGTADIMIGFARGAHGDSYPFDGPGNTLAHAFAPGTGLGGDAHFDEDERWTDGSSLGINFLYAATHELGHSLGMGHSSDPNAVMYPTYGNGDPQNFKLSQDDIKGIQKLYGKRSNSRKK

Stromelysin-1 = Stromelysin-1 (Homo sapiens, UniProt P08254); assay: Inhibition of human MMP-3.
[4] = Pharmacokinetic data in Beagle dogs at 0.74 mg/kg i.v. dose and 0.863 mg/kg p.o. dose; format: ADME, organism-based, Canis lupus familiaris; settings: dog, in vivo, po
Summary of the method: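 Male beagle dogs: iv 0.74 mg/kg in 10% ethanol (n=2), oral 0.863 mg/kg in 0.5% methocell suspension (n=2). Blood sampled to 24 h post-dose. Plasma analysed by LC/MS/MS after solid-phase extraction (detection limit 10 nM). Mean parameters given.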

[5] = biological target: Matrix metalloproteinase-16 (Homo sapiens, UniProt P51512); assay: Inhibition of matrix metalloprotease-16
[6] = biological target: Matrix metalloproteinase-14 (Homo sapiens, UniProt P50281); assay: Inhibition of matrix metalloprotease-14
Collagenase 3 = Collagenase 3 (Homo sapiens, UniProt P45452)
[7] = biological target: Matrix metalloproteinase-9 (Homo sapiens, UniProt P14780); assay: In vitro inhibition of human MMP-9.
[8] = biological target: Disintegrin and metalloproteinase domain-containing protein 17 (Homo sapiens, UniProt P78536)
[9] = Pharmacokinetic data in Beagle dogs at 0.74 mg/kg intravenous dose.; format: ADME, organism-based, Canis lupus familiaris; design: dose 0.74 mg/kg, route intravenous; settings: dog, in vivo
Summary of the method: (§1)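 Male beagle dogs (~10 kg), two per compound, dosed iv in 10% ethanol solution. Blood sampled before dosing and at 1, 2, 4, 6, 8, 12 and 24 h after. Plasma levels measured by LC/MS/MS after solid-phase extraction (detection limit 10 nM). Parameters reported as mean.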

[10] = Maximal plasma concentration in Beagle dogs after 0.74 mg/kg intravenous dose.; format: ADME, organism-based, Canis lupus familiaris; design: dose 0.74 mg/kg, route intravenous; settings: dog, in vivo; summary of the method: as §1
[11] = biological target: Disintegrin and metalloproteinase domain-containing protein 17 (Sus scrofa, UniProt O77636)
Sequence of Disintegrin and metalloproteinase domain-containing protein 17 (Sus scrofa, UniProt O77636) (O77636 whole entry, the tested form may be a part): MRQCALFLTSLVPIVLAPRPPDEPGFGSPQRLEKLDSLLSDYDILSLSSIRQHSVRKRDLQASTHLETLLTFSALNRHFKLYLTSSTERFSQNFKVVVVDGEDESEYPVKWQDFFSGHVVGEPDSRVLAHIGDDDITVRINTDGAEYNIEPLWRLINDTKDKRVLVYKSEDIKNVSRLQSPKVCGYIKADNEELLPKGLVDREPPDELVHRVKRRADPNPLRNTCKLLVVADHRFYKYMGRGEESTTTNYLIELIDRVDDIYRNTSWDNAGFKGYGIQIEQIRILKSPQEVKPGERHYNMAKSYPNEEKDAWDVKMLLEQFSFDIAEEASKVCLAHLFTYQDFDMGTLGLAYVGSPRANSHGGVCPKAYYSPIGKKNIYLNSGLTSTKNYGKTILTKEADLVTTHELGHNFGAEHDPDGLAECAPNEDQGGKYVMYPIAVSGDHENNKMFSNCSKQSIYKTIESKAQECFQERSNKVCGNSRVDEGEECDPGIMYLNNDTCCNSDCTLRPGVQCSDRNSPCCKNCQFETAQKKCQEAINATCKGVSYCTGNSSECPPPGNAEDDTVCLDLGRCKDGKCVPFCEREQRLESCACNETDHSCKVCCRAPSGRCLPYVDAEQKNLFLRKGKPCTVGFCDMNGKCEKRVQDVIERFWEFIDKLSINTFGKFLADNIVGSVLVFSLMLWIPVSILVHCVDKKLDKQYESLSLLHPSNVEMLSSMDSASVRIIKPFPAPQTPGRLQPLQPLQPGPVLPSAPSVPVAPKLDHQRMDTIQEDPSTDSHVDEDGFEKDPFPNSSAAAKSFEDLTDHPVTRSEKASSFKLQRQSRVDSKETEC

Sequence of Matrix metalloproteinase-15 (P51511 whole entry): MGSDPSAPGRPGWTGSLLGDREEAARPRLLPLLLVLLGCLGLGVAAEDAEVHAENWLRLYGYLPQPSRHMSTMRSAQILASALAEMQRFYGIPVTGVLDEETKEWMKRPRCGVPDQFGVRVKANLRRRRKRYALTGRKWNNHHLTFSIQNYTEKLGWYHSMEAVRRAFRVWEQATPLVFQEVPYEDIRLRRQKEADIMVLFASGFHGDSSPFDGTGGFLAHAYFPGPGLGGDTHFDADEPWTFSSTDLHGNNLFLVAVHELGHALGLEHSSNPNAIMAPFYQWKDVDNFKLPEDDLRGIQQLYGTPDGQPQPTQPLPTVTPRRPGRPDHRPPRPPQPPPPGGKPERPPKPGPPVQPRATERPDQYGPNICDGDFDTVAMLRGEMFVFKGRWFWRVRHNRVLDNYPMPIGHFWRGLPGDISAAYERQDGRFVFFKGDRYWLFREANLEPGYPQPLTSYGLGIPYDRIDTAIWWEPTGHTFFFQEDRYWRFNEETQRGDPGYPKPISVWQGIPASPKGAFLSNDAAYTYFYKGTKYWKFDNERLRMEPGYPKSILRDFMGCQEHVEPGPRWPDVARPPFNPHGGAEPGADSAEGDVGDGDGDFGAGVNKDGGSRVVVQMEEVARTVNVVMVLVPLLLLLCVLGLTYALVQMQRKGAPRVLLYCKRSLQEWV
Sequence of Matrix metalloproteinase-16 (P51512 whole entry): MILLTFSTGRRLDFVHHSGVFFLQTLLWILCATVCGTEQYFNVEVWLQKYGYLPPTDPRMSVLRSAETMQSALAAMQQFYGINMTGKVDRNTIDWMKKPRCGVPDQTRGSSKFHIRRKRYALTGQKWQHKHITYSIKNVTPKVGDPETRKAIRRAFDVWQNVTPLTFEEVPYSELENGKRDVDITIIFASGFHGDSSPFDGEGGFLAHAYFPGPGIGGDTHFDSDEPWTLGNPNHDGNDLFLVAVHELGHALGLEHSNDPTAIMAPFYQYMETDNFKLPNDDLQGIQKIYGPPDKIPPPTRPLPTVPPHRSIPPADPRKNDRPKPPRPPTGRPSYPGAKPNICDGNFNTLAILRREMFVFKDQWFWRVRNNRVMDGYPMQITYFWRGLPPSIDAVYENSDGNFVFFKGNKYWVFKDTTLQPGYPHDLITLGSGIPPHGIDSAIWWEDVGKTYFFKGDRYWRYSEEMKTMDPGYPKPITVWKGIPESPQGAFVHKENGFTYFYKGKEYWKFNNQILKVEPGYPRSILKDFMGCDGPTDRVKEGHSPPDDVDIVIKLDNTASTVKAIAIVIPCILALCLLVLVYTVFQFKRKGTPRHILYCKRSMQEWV
Sequence of Disintegrin and metalloproteinase domain-containing protein 17 (Homo sapiens, UniProt P78536) (P78536 whole entry, the tested form may be a part): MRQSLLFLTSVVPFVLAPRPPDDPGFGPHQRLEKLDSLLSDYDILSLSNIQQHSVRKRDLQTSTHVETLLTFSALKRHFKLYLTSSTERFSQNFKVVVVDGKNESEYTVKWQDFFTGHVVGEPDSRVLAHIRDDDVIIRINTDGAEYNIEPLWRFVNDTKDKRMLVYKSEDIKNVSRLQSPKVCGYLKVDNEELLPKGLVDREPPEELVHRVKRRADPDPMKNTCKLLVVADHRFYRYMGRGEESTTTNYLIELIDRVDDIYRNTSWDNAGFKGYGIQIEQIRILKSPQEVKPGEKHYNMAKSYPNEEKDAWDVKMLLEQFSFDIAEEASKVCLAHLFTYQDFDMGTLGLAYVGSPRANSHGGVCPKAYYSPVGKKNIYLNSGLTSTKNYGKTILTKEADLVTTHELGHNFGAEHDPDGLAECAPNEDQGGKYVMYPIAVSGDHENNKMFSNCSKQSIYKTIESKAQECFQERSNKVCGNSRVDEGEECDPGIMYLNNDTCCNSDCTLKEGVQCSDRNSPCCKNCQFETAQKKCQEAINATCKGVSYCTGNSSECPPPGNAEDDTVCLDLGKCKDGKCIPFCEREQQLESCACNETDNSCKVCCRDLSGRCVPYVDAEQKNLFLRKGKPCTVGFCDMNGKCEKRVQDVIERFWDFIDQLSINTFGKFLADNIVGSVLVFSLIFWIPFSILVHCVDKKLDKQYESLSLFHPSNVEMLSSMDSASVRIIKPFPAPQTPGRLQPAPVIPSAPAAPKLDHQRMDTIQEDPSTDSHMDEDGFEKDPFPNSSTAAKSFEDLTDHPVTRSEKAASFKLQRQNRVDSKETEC
Sequence of 72 kDa type IV collagenase (P08253 whole entry): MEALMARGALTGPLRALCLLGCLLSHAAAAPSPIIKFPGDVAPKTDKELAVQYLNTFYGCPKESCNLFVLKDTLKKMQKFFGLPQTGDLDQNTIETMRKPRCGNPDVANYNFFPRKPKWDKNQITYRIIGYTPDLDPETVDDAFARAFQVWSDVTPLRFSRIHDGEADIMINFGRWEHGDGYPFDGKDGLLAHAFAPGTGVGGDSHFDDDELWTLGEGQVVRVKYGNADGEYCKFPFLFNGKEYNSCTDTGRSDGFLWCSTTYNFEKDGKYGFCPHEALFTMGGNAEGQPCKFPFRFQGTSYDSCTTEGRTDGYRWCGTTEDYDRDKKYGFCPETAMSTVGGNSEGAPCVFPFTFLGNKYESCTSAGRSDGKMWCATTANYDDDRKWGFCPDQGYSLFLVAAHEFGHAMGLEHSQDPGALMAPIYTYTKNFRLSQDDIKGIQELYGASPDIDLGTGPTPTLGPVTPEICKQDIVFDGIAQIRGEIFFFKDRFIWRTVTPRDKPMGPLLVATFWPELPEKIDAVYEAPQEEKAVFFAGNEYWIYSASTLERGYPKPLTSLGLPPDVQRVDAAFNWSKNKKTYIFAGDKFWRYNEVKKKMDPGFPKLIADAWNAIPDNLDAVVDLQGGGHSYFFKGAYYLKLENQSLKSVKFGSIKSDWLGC
Sequence of Stromelysin-1 (P08254 whole entry): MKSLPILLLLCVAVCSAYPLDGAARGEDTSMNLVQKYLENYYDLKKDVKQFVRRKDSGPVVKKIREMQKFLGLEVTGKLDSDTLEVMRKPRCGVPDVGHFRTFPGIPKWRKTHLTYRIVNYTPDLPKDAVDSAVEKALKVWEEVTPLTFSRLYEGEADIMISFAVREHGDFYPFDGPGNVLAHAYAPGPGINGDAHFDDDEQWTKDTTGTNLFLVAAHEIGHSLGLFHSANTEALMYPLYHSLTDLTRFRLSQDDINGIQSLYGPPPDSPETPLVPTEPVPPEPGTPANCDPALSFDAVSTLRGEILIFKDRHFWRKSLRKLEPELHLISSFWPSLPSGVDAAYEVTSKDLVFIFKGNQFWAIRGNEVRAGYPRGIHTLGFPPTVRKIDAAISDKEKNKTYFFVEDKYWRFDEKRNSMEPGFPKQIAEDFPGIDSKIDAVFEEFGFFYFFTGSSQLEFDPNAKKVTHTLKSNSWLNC
Sequence of Neutrophil collagenase (P22894 whole entry): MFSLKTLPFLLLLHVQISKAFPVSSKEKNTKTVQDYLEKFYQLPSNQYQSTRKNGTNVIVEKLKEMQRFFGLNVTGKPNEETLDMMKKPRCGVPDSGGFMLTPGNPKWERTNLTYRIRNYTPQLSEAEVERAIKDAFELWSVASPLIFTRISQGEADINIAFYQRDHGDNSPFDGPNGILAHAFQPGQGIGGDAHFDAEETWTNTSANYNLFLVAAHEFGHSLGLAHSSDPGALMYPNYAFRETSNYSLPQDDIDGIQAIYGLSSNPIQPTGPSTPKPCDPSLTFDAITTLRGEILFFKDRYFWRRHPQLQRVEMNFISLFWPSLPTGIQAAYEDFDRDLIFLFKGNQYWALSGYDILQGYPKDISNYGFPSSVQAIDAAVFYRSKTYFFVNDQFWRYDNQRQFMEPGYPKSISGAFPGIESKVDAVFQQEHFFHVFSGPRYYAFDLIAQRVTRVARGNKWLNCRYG

Question: For CNC(=O)CNC(=O)[C@@H]1Cc2ccc(cc2)OCCC[C@H](C(=O)NO)[C@@H](CC(C)C)C(=O)N1, which Ki (Neutrophil collagenase) is on record?
Answer: 0.5 nM

Question: What about the AUC [1] of the same molecule?
Answer: 342 ng·h/mL

Question: And the half-life [1]?
Answer: 1.29 h

Question: What about the Ki [2] of the same molecule?
Answer: 1.1 nM

Question: And the Ki [3]?
Answer: 20 nM

Question: And the Ki (Interstitial collagenase)?
Answer: 3 nM

Question: And the Ki (Matrilysin)?
Answer: 0.8 nM

Question: And the Ki (Stromelysin-1)?
Answer: 14 nM

Question: And the bioavailability [4]?
Answer: 11%

Question: And the Ki [5]?
Answer: 35 nM

Question: What about the Ki [6] of the same molecule?
Answer: 94 nM

Question: What about the Ki (Collagenase 3) of the same molecule?
Answer: 0.45 nM

Question: What about the Ki [7] of the same molecule?
Answer: 0.9 nM

Question: What about the IC50 [8] of the same molecule?
Answer: 220 nM

Question: And the AUC [9]?
Answer: 2613 ng·h/mL

Question: What about the T1/2 [9] of the same molecule?
Answer: 0.81 h

Question: What about the T max [9] of the same molecule?
Answer: 0.88 h

Question: What about the clearance [9] of the same molecule?
Answer: 7 mL/min/kg

Question: And the Vd ([9]; read-out: Vss)?
Answer: 0.7 L/kg

Question: What about the Cmax [10] of the same molecule?
Answer: 121 ng/mL

Question: What about the Ki [11] of the same molecule?
Answer: 12 nM

Source: ChEMBL document CHEMBL1134554, “Design, synthesis, and structure-activity relationships of macrocyclic hydroxamic acids that inhibit tumor necrosis factor alpha release in vitro and in vivo” (J Med Chem, 2001)
